Screening data from PubChem BioAssay.
Hits are enriched below; roughly 2.6% of the tested compounds scored in any of these assays.
BB579 growth dn – growth inhibitors of yeast BB579 in restrictive medium, primary screen, yeast lifespan-shortening project, S. cerevisiae | AID 804, 2007 | OD615, 48 h | inhibition, % at 10 µM | 140,000 compounds, 0.51% hits;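 active = inhibition above a set limit, 3 SD over the mean compound inhibition, cut at about 44% in these data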
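test system = yeast BB579 (DeaD) | buffer or medium = restrictive CSMM-D medium | doses = single compound dose of 10 µM, 0.25% DMSO final | times = 4 h preincubation and 48 h exposure at 30 °C | technique = culture absorbance at 615 nm | benchmarks = amphotericin B 10 µg/mL, positive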
Yeast lifespan up – compounds extending yeast replicative lifespan, primary screen, S. cerevisiae, OD615; S. cerevisiae growth with nicotinamide; deaD strain in restrictive glucose medium; inhibition of the nicotinamide effect, % at 10 µM; 130,000 compounds, 0.68% hits; AID 775, 2007;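 active = inhibition above a set limit, placed 3 SD over the median of all compounds, cut at about 26% in these data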;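 also: 0% = nicotinamide-treated wells and 100% = cells grown without nicotinamide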
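System: DeaD-strain S. cerevisiae / Buffer or medium: CSMM-D, restrictive glucose (dextrose) synthetic minimal medium / Probe or stimulus: nicotinamide, 1.5 mM, co-present with compound / Compound: one concentration, 10 µM, DMSO 0.25% / Incubation: 48 h compound exposure at 30 °C, humidified / Technique: optical density (absorbance) at 615 nm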
RAM inhibit – inhibitors of the yeast RAM network, primary screen, dse1pr::URA3 reporter, 5-FOA selection | inhibition, % at 50 µM | S. cerevisiae dse1pr::URA3 reporter, 5-FOA growth OD615, 2 d; analog-sensitive cbk1-as2 kinase mutant strain | AID 868, 2007 | 190,000 compounds, 1.8% hits;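 active = inhibition above a set limit, 3 SD over mean compound inhibition, cut at about 8.4% in these data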;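 also: 0% = DMSO-only wells with no growth and 100% = 10 µM 1-NA-PP1 full growth; inhibition rescues growth on 5-FOA so higher OD means more RAM inhibition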
Numbers without * were called inactive; / = no result shown.

SMILES | BB579 growth dn | Yeast lifespan up | RAM inhibit
CC(=O)Nc1nc(SCC(=O)Nc2nnc(C)s2)[nH]c(=O)c1NC(=O)c1cccs1 | / | / | 3
COc1cccc2c(=O)c3c(cnn3C)n(C)c12 | 74* | -20 | -1
CCNC(=S)N(Cc1ccco1)Cc1cc2cc(OCC)ccc2[nH]c1=O | / | / | 9.7*
O=c1c2c3c(sc2n2cnnc2n1CCc1ccccc1)CCCC3 | -56 | -11 | 8.9*
Cc1ccc(NC(=O)c2ccc3c(c2)OCCO3)cc1S(=O)(=O)Nc1cccc(Cl)c1 | -16 | -4 | 6
Cc1ccc(C)c(NC(=O)C(c2ccccc2)N2CCOCC2)c1 (stereo unspecified) | / | / | -1
CCOc1ccc(-n2c(=S)sc3c(=O)[nH]c(SCC(=O)C(C)(C)C)nc32)cc1 | / | / | 5
Clc1ccc(N/N=C/c2cccnc2)cc1 | 66* | -7 | -2
O=C(COC(=O)c1cc(-c2ccccc2)nc2ccccc12)NCC1CCCO1 (stereo unspecified) | / | / | 1
NC(=S)n1[nH]c(-c2ccc([N+](=O)[O-])cc2)c(N=Nc2ccccc2[N+](=O)[O-])c1=O | / | / | 5
C/C=C/c1cc(CN2CCN(c3ccc(OC)cc3)CC2)c(O)c(OC)c1 | / | / | 2
Cc1ccc(S(=O)(=O)N/N=C/c2cccc([N+](=O)[O-])c2)cc1 | -9 | -2 | 0
CCOC(=O)c1c(C)[nH]c(C)c1C(=O)CSc1nc2ccccc2c(=O)n1-c1ccccc1C | 9 | 5 | 9.7*
Cc1ccc(CC(=O)N2CCN(c3cccc(C(F)(F)F)c3)CC2)cc1 | -29 | -15 | 4
CCOc1ccc(NC(=O)Nc2ccc3c(c2)N(C)C(=O)CS3)cc1 | -40 | -5 | 11*
CCO/C(C)=N/n1c2nc3ccccc3nc2c2c(=O)n(Cc3ccccc3Cl)c(C)nc21 | -24 | 12 | 8.6*
COc1ccc2c3c(cccc13)C(=O)N(O)C2=O | -26 | 58* | 2
COCc1cc(C)nc(SCC[N+](C)(C)CC(=O)Nc2cccc(C(F)(F)F)c2)c1C#N | / | / | -1
CCCc1nc2ccc(NC(C)=O)cc2c(=O)n1Cc1ccc(Cl)cc1 | / | / | 1
CN(c1ccccc1)c1nc2ccsc2c(=O)s1 | -31 | 88* | 2
CCCOC(=O)c1ccc(NC(=O)/C=C/c2cccs2)cc1 | -34 | -6 | 10*
O=C(Cn1ccc(C(F)(F)F)n1)N/N=C/c1ccc(N2CCOCC2)cc1 | / | / | 1
O=C(O)CCn1cc(/C=C/C(=O)c2ccc(Cl)cc2)c(-c2ccc(Br)cc2)n1 | 52* | -10 | 4
O=C(NCc1ccc2c(c1)OCO2)c1ccc(COc2cccc(Cl)c2)o1 | 2 | -17 | 6
Cc1ccc(C(=O)NNC(=O)CSc2n[nH]c(-c3cccnc3)n2)cc1 | / | / | 3
SMILES | BB579 growth dn | Yeast lifespan up | RAM inhibit
CN1C(=O)C2C(c3ccc(N(C)C)cc3)NN(Cc3ccccc3)C2C1=O (stereo unspecified) | / | / | 2
Nc1cccc2nc3ccccc3cc12 | 59* | -5 | 3
Cc1ccc(C(=O)NCc2ccccn2)cc1Cl | / | / | 0
O=C(CCSCCc1ccccn1)Nc1c(F)c(F)c(F)c(F)c1F | -27 | 27* | 2
CCn1c(/C=C/c2c[nH]c3ccccc23)nc2ccccc2c1=O | / | / | 6
Cc1cccc(CS(=O)(=O)Cc2ccc(C(=O)NCc3cccs3)o2)c1 | / | / | 5
NC(=O)C1(N2CCCCC2)CCN(C(=S)Nc2ccc(F)c(Cl)c2)CC1 | / | / | 0
CO/C(N)=C(\C#N)N=Cc1ccccc1Cl | / | / | 2
CCNC(=O)c1ccccc1SCC(=O)Nc1ccc(F)cc1 | / | / | 0
CCOC(=O)c1c(NC(=O)C(Sc2ccccc2)c2ccccc2)sc(C(=O)N(C)C)c1C (stereo unspecified) | -21 | 3 | 10*
O=C(O)C1CSC(c2ccccc2Cl)N1C(=O)c1ccc(Cl)cc1 (stereo unspecified) | -51 | 2 | 1
O=C(Cn1nc(Cl)nc1Cl)c1cc2ccccc2oc1=O | -29 | 42* | 0
COc1ccccc1OCCNc1cc(N2CCCCC2)ccc1[N+](=O)[O-] | -12 | -4 | 11*
O=C(Nc1ccc(-c2ccc3nncn3n2)cc1)c1ccc(Br)o1 | / | / | 2
Cc1cs/c(=N\N=C2CCCCC2)n1Cc1ccco1 | / | / | 1
COc1ccc(C(=O)Oc2cccc(/C=N/NC(N)=S)c2)cc1 | -45 | 3 | 2
COc1ccc(C(=O)NCC(=O)OCc2ccc([N+](=O)[O-])cc2)cc1 | / | / | 1
CCC(C)NC(=O)C1CCN(S(=O)(=O)c2ccc(OC)cc2)CC1 (stereo unspecified) | -12 | -6 | 1
O=[N+]([O-])c1cccc(/C=N/n2cnnc2)c1O | 76* | -9 | -1
CCC/C=C(\CCC)C(NS(=O)(=O)c1ccc(C(F)(F)F)cc1)c1ccccc1 (stereo unspecified) | -43 | 11 | 11*
CCc1cc2c(=O)[nH]c(-c3ccccn3)nc2s1 | 78* | -6 | -1
N#Cc1c(NC(=O)CCN2C(=O)c3ccccc3C2=O)oc(-c2ccccc2)c1-c1ccccc1 | -20 | 0 | 9.5*
Cc1cccc2cc(CN(Cc3ccccc3)C(=O)c3cccc(F)c3)c(Cl)nc12 | -22 | -8 | 4
CS(=O)(=O)N(CC(=O)NCc1ccncc1)c1ccc(F)c(Cl)c1 | / | / | 0
CCCOC(=O)c1c(NC(=O)CSc2nc(-c3ccco3)cc(C(F)(F)F)n2)sc(C(=O)OC)c1C | -70 | 6 | 8.8*
SMILES | BB579 growth dn | Yeast lifespan up | RAM inhibit
CC(C)NC(=O)NC(=O)COC(=O)c1ccc([N+](=O)[O-])cc1Cl | / | / | 0
Nc1c(N2CCCCC2)c2ccccc2oc1=O | / | / | 0
O=C(COc1ccc([N+](=O)[O-])cc1)Nc1ccccc1N1CCCC1 | / | / | 3
CN=C(Nc1cccc(OC)c1)SC1CC(=O)N(c2ccc(C(=O)O)cc2)C1=O (stereo unspecified) | 4 | 0 | 5
CCOC(=O)C1CCN(C(=O)CCc2c(C)nc3cc(-c4ccccc4)nn3c2C)CC1 | -6 | -13 | 0
CCOC(=O)N1CCN(c2cc(NCCO)c([N+](=O)[O-])c3nonc23)CC1 | / | / | 4
Cc1cccc(N=Nc2ccc(O)c3ncccc23)c1 | 91* | -2 | 5
C=C(C)c1cccc(C(C)(C)NC(=O)Nc2ccc(Cl)cn2)c1 | -35 | -2 | 11*
CC1=CN2C(=N)/C(=C/c3ccc([N+](=O)[O-])o3)C(=O)N=C2S1 | 20 | 33* | 4
NC(=O)NOCc1ccc(Cl)cc1Cl | / | / | 3
CC(=O)c1cccc(NC(=O)C(=O)Nc2cccc3ccccc23)c1 | / | / | 6
COC(=O)CC/C(O)=C1\C(=O)CC(C)(C)CC1=NCc1nc2ccccc2[nH]1 | / | / | 0
